Holding throughout (format): functional
Experiment [1] concerns Candida albicans. The experiment can be described thus: Antifungal activity against Candida albicans SC5314 after 48 hrs by broth microdilution method. The note with it: SC5314, 48 h. The procedure, abridged:
(§1)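 MIC80 read by broth microdilution, with fluconazole as the positive antifungal agent. Values are reported in µg/mL as means of three independent experiments. Strains: wild-type SC5314 and DSY654, which lacks the Cdr1 and Cdr2 efflux pumps.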

Experiment [2] concerns Candida albicans. The experiment can be described thus: Synergistic antifungal activity against fluconazole-resistant Candida albicans 28A after 48 hrs in presence of fluconazole by broth microdilution checkerboard method. The procedure, abridged:
(§2)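 Checkerboard dose-response matrix on strain 28A with gradients of fluconazole and the test compound in RPMI 1640, read after 48 h at 35 °C. MIC80 is taken alone and in combination, and FICI is calculated. Synergy is FICI ≤0.5, indifference >0.5-4, and antagonism >4.0.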
In general terms: Broth dilution looks for growth in wells or tubes with falling amounts of substance.

Experiment [3] has as its system Candida albicans. The experiment can be described thus: Antifungal activity against fluconazole-resistant Candida albicans 28A after 48 hrs by broth microdilution method. Put shortly:
(§3)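 Clinical fluconazole-resistant isolates tested in broth microdilution with the compound alone. The endpoint is MIC80, the lowest concentration giving 80% growth inhibition, in µg/mL.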

Experiment [4] concerns Candida albicans. The experiment can be described thus: Potentiation of fluconazole-induced antifungal activity against fluconazole-resistant Candida albicans 28A after 48 hrs by broth microdilution checkerboard method. Put shortly:
as §2

In experiment [5] the test system is Candida albicans. The experiment can be described thus: Antifungal activity against CDR1 and CDR2 efflux pump deficient Candida albicans DSY654 after 48 hrs by broth microdilution method. The note with it: DSY654, 48 h. Put shortly: as §1
Experiment [6] relates to Candida albicans. The experiment in a line: Potentiation of fluconazole-induced antifungal activity against fluconazole-resistant Candida albicans 28A assessed as fluconazole MIC80 after 48 hrs by broth microdilution checkerboard method. Put shortly:
as §2

For experiment [7], the system named is Candida albicans. The experiment can be described thus: Potentiation of fluconazole-induced antifungal activity against drug-resistant Candida albicans 28J assessed as fluconazole MIC80 after 48 hrs by broth microdilution checkerboard method. Put shortly: (§4)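 Broth microdilution checkerboard of fluconazole crossed with the test compound against clinical FLC-resistant isolates. MIC80 is read for each agent alone and in combination, and FICI is calculated. Synergy is FICI ≤0.5, indifference >0.5-4, and antagonism >4.0.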

Experiment [8] concerns Candida albicans. The experiment in a line: Potentiation of fluconazole-induced antifungal activity against drug-resistant Candida albicans 28J after 48 hrs by broth microdilution checkerboard method. Put shortly: as §4
Experiment [9] has as its system Candida albicans. The experiment in a line: Synergistic antifungal activity against drug-resistant Candida albicans 28J after 48 hrs in presence of fluconazole by broth microdilution checkerboard method. Put shortly: as §4
Experiment [10] deals with Candida albicans. The experiment can be described thus: Potentiation of fluconazole-induced antifungal activity against drug-resistant Candida albicans 28I assessed as fluconazole MIC80 after 48 hrs by broth microdilution checkerboard method. The procedure, abridged:
as §4

Experiment [11] relates to Candida albicans. The experiment in a line: Potentiation of fluconazole-induced antifungal activity against drug-resistant Candida albicans 28I after 48 hrs by broth microdilution checkerboard method. Put shortly: as §4
Experiment [12] deals with Candida albicans. The experiment in a line: Synergistic antifungal activity against drug-resistant Candida albicans 28I after 48 hrs in presence of fluconazole by broth microdilution checkerboard method. The procedure, abridged:
as §4

In experiment [13] the test system is Candida albicans. The experiment in a line: Antifungal activity against drug-resistant Candida albicans 28J after 48 hrs by broth microdilution method. The procedure, abridged:
as §3

Experiment [14] concerns Candida albicans. The experiment can be described thus: Antifungal activity against drug-resistant Candida albicans 28I after 48 hrs by broth microdilution method. Put shortly:
as §3

This note sets out measurements from ChEMBL document CHEMBL4219194, “Diversity-oriented synthesis of pyrazoles derivatives from flavones and isoflavones leads to the discovery of promising reversal agents of fluconazole resistance in Candida albicans” (2018).

Values after ≈ are worked out from the molar mass of the structure shown.

In the case of `OCCn1cc(-c2ccc(O)cc2)c(-c2ccc(O)cc2O)n1`, the MIC80 in the experiment on Candida albicans [1], in the experiment with Candida albicans [2], with Candida albicans [3], against Candida albicans [5] and in the experiment on Candida albicans [6] was more than 128 µg/mL throughout. Moreover, the “fractional inhibitory concentration index (FICI)” value with Candida albicans [4] came to 2.

Take `COc1ccc(-c2cnn(-c3ccccc3)c2-c2c(O)cc(OC)cc2OC)cc1`: the MIC80 with Candida albicans [1], with Candida albicans [2], in the experiment on Candida albicans [3], in the experiment on Candida albicans [5] and in the experiment on Candida albicans [6] was more than 128 µg/mL throughout. In addition, the “fractional inhibitory concentration index (FICI)” value in the experiment with Candida albicans [4] is recorded as 2.

For `COc1ccc(-c2cc(-c3ccccc3)nn2CCO)c(O)c1OC`, the MIC80 in the experiment on Candida albicans [1], with Candida albicans [2], against Candida albicans [3], against Candida albicans [5] and in the experiment on Candida albicans [6] was more than 128 µg/mL each time. The “fractional inhibitory concentration index (FICI)” value with Candida albicans [4] was found to be 2.

Regarding `OCCn1cc(-c2ccc(O)cc2)c(-c2ccc(O)c(C3OC(CO)C(O)C(O)C3O)c2O)n1` (stereo not drawn), the MIC80 with Candida albicans [1], with Candida albicans [2], in the experiment with Candida albicans [3], in the experiment on Candida albicans [5] and with Candida albicans [6] was more than 128 µg/mL each time. Moreover, in the experiment on Candida albicans [4], the “fractional inhibitory concentration index (FICI)” value stood at 2.

Take `OCCn1ncc(-c2ccc(O)cc2)c1-c1ccc(O)cc1O`: the MIC80 against Candida albicans [1], with Candida albicans [2], in the experiment with Candida albicans [3], against Candida albicans [5] and in the experiment on Candida albicans [6] was more than 128 µg/mL in each case. Besides, the “fractional inhibitory concentration index (FICI)” value in the experiment on Candida albicans [4] was determined as 2.

In the case of `COc1ccc(-c2cnn(CCO)c2-c2ccc(O)cc2O)cc1`, the MIC80 in the experiment on Candida albicans [1], in the experiment with Candida albicans [2], against Candida albicans [3], against Candida albicans [5] and with Candida albicans [6] was more than 128 µg/mL throughout. The “fractional inhibitory concentration index (FICI)” value in the experiment on Candida albicans [4] worked out at 2.

With `COc1cc(O)c(-c2cc(-c3ccccc3)nn2-c2ccccc2)c(OC)c1`, the MIC80 in the experiment on Candida albicans [1], with Candida albicans [2], in the experiment with Candida albicans [3], in the experiment on Candida albicans [5] and in the experiment on Candida albicans [6] was more than 128 µg/mL each time. In addition, the “fractional inhibitory concentration index (FICI)” value in the experiment with Candida albicans [4] stood at 2.

Regarding `COc1ccc(-n2nc(-c3ccccc3)cc2-c2ccc(OC)c(OC)c2O)cc1`, the MIC80 in the experiment on Candida albicans [1] is more than 128 µg/mL; in the experiment with Candida albicans [2] it was more than 128 µg/mL; in the experiment with Candida albicans [3], more than 128 µg/mL; against Candida albicans [5] it was 8 µg/mL (≈ 19.9 µM); in the experiment with Candida albicans [6] it was more than 128 µg/mL. Besides, the “fractional inhibitory concentration index (FICI)” value in the experiment with Candida albicans [4] came out at 2.

Turning to `COc1ccc(-n2nc(-c3ccccc3)cc2-c2c(O)cc(OC)c(OC)c2OC)cc1`, the MIC80 is more than 128 µg/mL in the experiment on Candida albicans [1]; more than 128 µg/mL in the experiment on Candida albicans [2]; more than 128 µg/mL in the experiment with Candida albicans [3]; 4 µg/mL (≈ 9.25 µM) with Candida albicans [5]; more than 128 µg/mL in the experiment with Candida albicans [6]. Also, in the experiment with Candida albicans [4], the “fractional inhibitory concentration index (FICI)” value worked out at 2.

As for `OCCn1ncc(-c2ccc(O)cc2)c1-c1ccc(O)c(C2OC(CO)C(O)C(O)C2O)c1O` (stereo not drawn), the MIC80 against Candida albicans [1], with Candida albicans [2], against Candida albicans [3], against Candida albicans [5] and in the experiment on Candida albicans [6] was more than 128 µg/mL in each case. Besides, in the experiment on Candida albicans [4], the “fractional inhibitory concentration index (FICI)” value was 2.

Consider `COc1cc(O)c(-c2cc(-c3ccccc3)n(CCO)n2)c(OC)c1`, for which the MIC80 in the experiment with Candida albicans [1] is more than 128 µg/mL; in the experiment with Candida albicans [2], 32 µg/mL; against Candida albicans [3], more than 128 µg/mL; in the experiment on Candida albicans [5] it was 4 µg/mL (≈ 11.8 µM); in the experiment with Candida albicans [6], 2 µg/mL. Also, the “fractional inhibitory concentration index (FICI)” value in the experiment with Candida albicans [4] was found to be 0.266.

In the case of `COc1ccc(-c2cn(CCO)nc2-c2ccc(O)cc2O)cc1`, the MIC80 against Candida albicans [1], in the experiment on Candida albicans [2], in the experiment on Candida albicans [3], in the experiment with Candida albicans [5] and in the experiment with Candida albicans [6] was more than 128 µg/mL in each case. Further, the “fractional inhibitory concentration index (FICI)” value in the experiment on Candida albicans [4] was found to be 2.

As to `CCn1ncc(-c2ccc(O)cc2)c1-c1ccc(O)c(C2OC(CO)C(O)C(O)C2O)c1O` (stereo not drawn), the MIC80 against Candida albicans [1], in the experiment on Candida albicans [2], with Candida albicans [3], in the experiment with Candida albicans [5] and in the experiment on Candida albicans [6] was more than 128 µg/mL each time. Further, the “fractional inhibitory concentration index (FICI)” value in the experiment on Candida albicans [4] stood at 2.

`CCn1cc(-c2ccc(O)cc2)c(-c2ccc(O)c(C3OC(CO)C(O)C(O)C3O)c2O)n1` (stereo not drawn): the MIC80 against Candida albicans [1], in the experiment with Candida albicans [2], against Candida albicans [3], in the experiment on Candida albicans [5] and with Candida albicans [6] was more than 128 µg/mL each time. Further, the “fractional inhibitory concentration index (FICI)” value in the experiment on Candida albicans [4] is listed as 2.

Regarding `Oc1ccc(-c2cnn(-c3ccccc3)c2-c2ccc(O)cc2O)cc1`, the MIC80 with Candida albicans [1], in the experiment with Candida albicans [2], in the experiment with Candida albicans [3], in the experiment on Candida albicans [5] and in the experiment with Candida albicans [6] was more than 128 µg/mL throughout. Also, the “fractional inhibitory concentration index (FICI)” value in the experiment on Candida albicans [4] stood at 2.

As to `COc1cc(O)c(-c2cc(-c3ccccc3)n[nH]2)c(OC)c1`, the MIC80 was determined as 0.5 µg/mL with Candida albicans [7]; 8 µg/mL (≈ 27 µM) with Candida albicans [1]; 8 µg/mL in the experiment with Candida albicans [9]; 0.25 µg/mL in the experiment on Candida albicans [10]; 8 µg/mL with Candida albicans [2]; 32 µg/mL (≈ 108 µM) against Candida albicans [3]. The MIC80 against Candida albicans [5] came to 1 µg/mL (≈ 3.37 µM); in the experiment on Candida albicans [12], 8 µg/mL; in the experiment on Candida albicans [13], 32 µg/mL (≈ 108 µM); against Candida albicans [14], 32 µg/mL (≈ 108 µM); in the experiment on Candida albicans [6], 0.25 µg/mL. The figures for the “fractional inhibitory concentration index (FICI)” value with Candida albicans [8], in the experiment on Candida albicans [11] and with Candida albicans [4] were 0.254, 0.252 and 0.252, respectively.

Consider `COc1ccc(-n2nc(-c3c(O)cc(OC)c(OC)c3OC)cc2-c2ccccc2)cc1`, for which the MIC80 against Candida albicans [1], in the experiment on Candida albicans [2], with Candida albicans [3], in the experiment with Candida albicans [5] and with Candida albicans [6] was more than 128 µg/mL throughout. Besides, the “fractional inhibitory concentration index (FICI)” value in the experiment on Candida albicans [4] is given as 2.

As for `COc1ccc(-c2cn(-c3ccccc3)nc2-c2c(O)cc(OC)cc2OC)cc1`, the MIC80 against Candida albicans [1], in the experiment on Candida albicans [2], in the experiment on Candida albicans [3], against Candida albicans [5] and in the experiment with Candida albicans [6] was more than 128 µg/mL each time. In addition, in the experiment on Candida albicans [4], the “fractional inhibitory concentration index (FICI)” value is 2.

As for `COc1cc(O)c(-c2cc(-c3ccccc3)nn2-c2ccccc2)c(OC)c1OC`, the MIC80 in the experiment on Candida albicans [1], in the experiment with Candida albicans [2], with Candida albicans [3], with Candida albicans [5] and in the experiment with Candida albicans [6] was more than 128 µg/mL throughout. Further, the “fractional inhibitory concentration index (FICI)” value in the experiment with Candida albicans [4] was 2.

With `COc1cc(O)c(-c2cc(-c3ccccc3)n(-c3ccccc3)n2)c(OC)c1OC`, the MIC80 against Candida albicans [1], in the experiment with Candida albicans [2], in the experiment with Candida albicans [3], against Candida albicans [5] and in the experiment with Candida albicans [6] was more than 128 µg/mL in each case. The “fractional inhibitory concentration index (FICI)” value with Candida albicans [4] was 2.

For `OC(Cn1cncn1)(Cn1cncn1)c1ccc(F)cc1F` [FLUCONAZOLE], the MIC80 is 2 µg/mL (≈ 6.53 µM) against Candida albicans [1]; more than 128 µg/mL with Candida albicans [3]; 0.25 µg/mL (≈ 0.816 µM) against Candida albicans [5]; more than 128 µg/mL in the experiment on Candida albicans [13]; more than 128 µg/mL against Candida albicans [14].

For orientation: MIC80 means the lowest concentration that inhibits either 80% of growth or 80% of the strains tested, depending on the study.
